Measurements reported in ChEMBL document CHEMBL4024777, “Discovery of LY3104607: A Potent and Selective G Protein-Coupled Receptor 40 (GPR40) Agonist with Optimized Pharmacokinetic Properties to Support Once Daily Oral Treatment in Patients with Type 2 Diabetes Mellitus” (J Med Chem, 2018).
≈ marks a conversion by molar mass, not a printed value. Calls of active or inactive are those of the source. No cut-off for these calls is given here.

Tests used:
[1] = molecular target: Free fatty acid receptor 1 (Rattus norvegicus) (UniProt Q8K3T4); assay: Agonist activity at rat PK-tagged GPR40 expressed in human U2OS cells assessed as EA-tagged beta-arrestin recruitment after 90 mins in presence of 1 % heat inactivated FBS by beta-galactosidase reporter gene assay relative to untreated control; format: cell-based
[2] = molecular target: T1, Peroxisome proliferator-activated receptor alpha (Homo sapiens) (UniProt Q07869); assay: Displacement of [3H]-agonist from human PPARalpha expressed in baculovirus infecetd Sf9 cells system up to 30 uM after 10 hrs in presence of DR2 by scintillation proximity assay
T1 sequence (whole entry): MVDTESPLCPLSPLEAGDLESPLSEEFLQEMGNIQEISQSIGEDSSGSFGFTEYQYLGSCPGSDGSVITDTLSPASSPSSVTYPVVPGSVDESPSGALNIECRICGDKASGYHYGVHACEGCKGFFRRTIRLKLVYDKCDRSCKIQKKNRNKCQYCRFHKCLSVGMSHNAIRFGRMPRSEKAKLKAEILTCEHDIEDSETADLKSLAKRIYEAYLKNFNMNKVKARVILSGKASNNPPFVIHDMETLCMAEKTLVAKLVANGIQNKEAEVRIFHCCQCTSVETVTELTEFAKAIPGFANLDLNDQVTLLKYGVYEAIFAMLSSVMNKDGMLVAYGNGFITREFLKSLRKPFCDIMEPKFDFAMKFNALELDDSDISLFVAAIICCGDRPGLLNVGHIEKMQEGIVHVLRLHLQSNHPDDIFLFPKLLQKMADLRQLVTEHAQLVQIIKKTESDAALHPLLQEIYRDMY
In short: (§1)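 PPAR alpha, delta and gamma binding and functional activity were each tested at concentrations up to 30 µM.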

[3] = test system: 3T3-L1; assay: Induction of adipogenesis in mouse 3T3L1 cells; format: functional, cell-based
In short: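 Adipogenesis was assessed in 3T3-L1 cells.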

[4] = molecular target: T1, Peroxisome proliferator-activated receptor alpha (Homo sapiens); assay: Agonist activity at GAL4-fused human PPARalpha expressed in African green monkey CV1 cells up to 30 uM after 24 hrs by luciferase reporter gene assay; format: cell-based; in short: as §1
[5] = molecular target: T2, Peroxisome proliferator-activated receptor delta (Homo sapiens) (UniProt Q03181); assay: Agonist activity at GAL4-fused human PPARdelta expressed in African green monkey CV1 cells up to 30 uM after 24 hrs by luciferase reporter gene assay; format: cell-based; in short: as §1
T2 sequence (whole entry): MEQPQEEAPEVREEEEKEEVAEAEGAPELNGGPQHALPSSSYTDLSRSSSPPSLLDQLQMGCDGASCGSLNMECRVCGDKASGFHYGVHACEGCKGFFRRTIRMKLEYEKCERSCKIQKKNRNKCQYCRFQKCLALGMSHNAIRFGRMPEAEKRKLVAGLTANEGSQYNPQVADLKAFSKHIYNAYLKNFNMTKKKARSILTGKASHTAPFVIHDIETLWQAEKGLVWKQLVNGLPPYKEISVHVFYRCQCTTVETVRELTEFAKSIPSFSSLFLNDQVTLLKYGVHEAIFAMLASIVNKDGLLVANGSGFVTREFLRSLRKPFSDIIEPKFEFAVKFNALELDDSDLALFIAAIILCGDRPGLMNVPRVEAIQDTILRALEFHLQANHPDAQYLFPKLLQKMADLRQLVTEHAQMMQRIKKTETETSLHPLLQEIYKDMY

[6] = molecular target: T3, Free fatty acid receptor 1 (Homo sapiens, UniProt O14842); assay: Competitive displacement of [3H]-TAK-875 from full length human recombinant GPR40 expressed in HEK293 cell membranes after 2 hrs by scintillation counting
In short: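 Binding was measured as competitive inhibition of [3H]-TAK875 (fasiglifam) binding to membranes from cells overexpressing recombinant human GPR40. Ki is reported with SEM and n.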

[7] = molecular target: T4, Peroxisome proliferator-activated receptor gamma (Homo sapiens) (UniProt P37231); assay: Displacement of [3H]-agonist from human PPARgamma expressed in baculovirus infecetd Sf9 cells system up to 30 uM after 10 hrs in presence of DR2 by scintillation proximity assay; in short: as §1
T4 sequence (whole entry): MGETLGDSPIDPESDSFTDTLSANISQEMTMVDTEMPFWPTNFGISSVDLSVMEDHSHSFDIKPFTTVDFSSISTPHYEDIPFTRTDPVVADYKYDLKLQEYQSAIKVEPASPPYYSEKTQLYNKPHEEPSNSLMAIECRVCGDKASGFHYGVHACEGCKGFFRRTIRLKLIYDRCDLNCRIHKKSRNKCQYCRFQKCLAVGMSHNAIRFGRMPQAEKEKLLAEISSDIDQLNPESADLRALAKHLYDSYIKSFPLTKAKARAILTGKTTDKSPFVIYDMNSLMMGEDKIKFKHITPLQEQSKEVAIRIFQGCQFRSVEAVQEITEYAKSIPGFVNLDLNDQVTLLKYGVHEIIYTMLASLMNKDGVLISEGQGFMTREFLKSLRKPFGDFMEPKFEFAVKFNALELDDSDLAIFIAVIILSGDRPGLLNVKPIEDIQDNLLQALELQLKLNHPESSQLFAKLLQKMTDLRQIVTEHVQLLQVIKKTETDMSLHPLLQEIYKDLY

[8] = molecular target: T3, Free fatty acid receptor 1; assay: Agonist activity at human GPR40 receptor expressed in HEK293 cells assessed as increase in intracellular calcium flux after 2.5 hrs measured over 3 mins by calcium 4 dye-based FLIPR assay; format: functional, cell-based
In short: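 Calcium flux was read by FLIPR in cells carrying recombinant human GPR40. Percent stimulation is relative to the response to 100 µM linoleic acid. EC50 is reported with SEM and n.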

[9] = molecular target: T2, Peroxisome proliferator-activated receptor delta (Homo sapiens); assay: Displacement of [3H]-agonist from human PPARdelta expressed in baculovirus infecetd Sf9 cells system up to 30 uM after 10 hrs in presence of DR2 by scintillation proximity assay; in short: as §1
[10] = molecular target: T3, Free fatty acid receptor 1; assay: Agonist activity at human GPR40 receptor expressed in HEK293 cells assessed as increase in intracellular calcium flux after 2.5 hrs measured over 3 mins in presence of 0.1% serum albumin by calcium 4 dye-based FLIPR assay; format: functional, cell-based
[11] = molecular target: T4, Peroxisome proliferator-activated receptor gamma (Homo sapiens); assay: Agonist activity at […] human PPARgamma expressed in African green monkey CV1 cells up to 30 uM after 24 hrs by luciferase reporter gene assay; format: cell-based; in short: as §1
[12] = Protein binding in plasma (unknown origin) by equilibrium dialysis assay; format: ADME, cell-free; settings: read-out: PPB
[13] = molecular target: T3, Free fatty acid receptor 1; assay: Agonist activity at human GPR40 receptor expressed in HEK293 cells assessed as increase in intracellular calcium flux after 2.5 hrs measured over 3 mins by calcium 4 dye-based FLIPR assay relative to linoleic acid; format: functional, cell-based; parameters: Activity: concentration or dose not given beside the values
In short: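 Human GPR40 calcium flux was read on FLIPR. Percent stimulation is expressed against the response to 100 uM linoleic acid.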

[14] = molecular target: T3, Free fatty acid receptor 1; assay: Agonist activity at human PK-tagged GPR40 expressed in HEK293 cells assessed as EA-tagged beta-arrestin recruitment after 90 mins in presence of 1 % heat inactivated FBS by beta-galactosidase reporter gene assay relative to untreated control; format: cell-based
[15] = molecular target: Free fatty acid receptor 1 (Rattus norvegicus, UniProt Q8K3T4); assay: Agonist activity at rat PK-tagged GPR40 expressed in human U2OS cells assessed as EA-tagged beta-arrestin recruitment after 90 mins in presence of 1 % heat inactivated FBS by beta-galactosidase reporter gene assay; format: cell-based
In short: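 β-Arrestin recruitment used rat GPR40 in the presence of 1% FBS. EC50 and % maximal stimulation are reported with SEM and n.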

[16] = molecular target: T3, Free fatty acid receptor 1; assay: Agonist activity at human PK-tagged GPR40 expressed in HEK293 cells assessed as EA-tagged beta-arrestin recruitment after 90 mins in presence of 1 % heat inactivated FBS by beta-galactosidase reporter gene assay; format: cell-based
[17] = test system: Rattus norvegicus; assay: Antidiabetic activity in Zucker fa/fa rat assessed as reduction in blood glucose AUC at 1 mg/kg, po administered for 1 day followed by OGTT at 1 hr after compound dosing and measured 60 mins post glucose challenge by oral glucose tolerance test; format: functional, organism-based
[18] = Metabolic stability in dog microsomes assessed as compound metabolized after 30 mins; format: ADME, Canis lupus familiaris, Microsome; settings: read-out: Drug metabolism
In short: (§2)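 Compound incubated 30 min with liver microsomes from mouse, rat, dog or human. Percent of compound metabolized recorded, as mean (SEM, n).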

[19] = Dissociation constant, pKa of the compound; format: physicochemical
[20] = Aqueous solubility of the compound at pH 7.4; format: physicochemical
In short: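 Solubility was measured by DMSO/aqueous precipitation at pH 7.4 and reported as the last soluble concentration.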

[21] = Drug metabolism in rat hepatocytes assessed as O-dealkylation; format: ADME, cell-based, Hepatocyte
[22] = Metabolic stability in rat microsomes assessed as compound metabolized after 30 mins; format: ADME, Microsome; settings: read-out: Drug metabolism; in short: as §2
[23] = Drug metabolism in mouse hepatocytes assessed as glucuronidation; format: ADME, cell-based, Hepatocyte
[24] = Drug metabolism in rat hepatocytes assessed as oxidation; format: ADME, cell-based, Hepatocyte
[25] = Drug metabolism in rat hepatocytes assessed as glucuronidation; format: ADME, cell-based, Hepatocyte
[26] = Volume of distribution in type 2 diabetes patient; format: ADME; settings: human, in vivo
[27] = Clearance in type 2 diabetes patient; format: ADME; settings: human, in vivo
[28] = test system: Rattus norvegicus; assay: Antidiabetic activity in po dosed Zucker fa/fa rat assessed as reduction in blood glucose AUC administered daily for 21 days followed by OGTT at 1 hr after compound dosing and measured 60 mins post glucose challenge by oral glucose tolerance test; format: functional
[29] = Drug metabolism in mouse hepatocytes assessed as oxidation; format: ADME, cell-based, Hepatocyte
[30] = Drug metabolism in dog hepatocytes assessed as glucuronidation; format: ADME, cell-based, Canis lupus familiaris, Hepatocyte
[31] = Drug metabolism in dog hepatocytes assessed as oxidation; format: ADME, cell-based, Canis lupus familiaris, Hepatocyte
[32] = Intrinsic clearance in human microsomes; format: ADME, Microsome
[33] = Drug metabolism in mouse hepatocytes assessed as O-dealkylation; format: ADME, cell-based, Hepatocyte
[34] = Drug metabolism in dog hepatocytes assessed as O-dealkylation; format: ADME, cell-based, Canis lupus familiaris, Hepatocyte

T3 sequence (O14842 whole entry): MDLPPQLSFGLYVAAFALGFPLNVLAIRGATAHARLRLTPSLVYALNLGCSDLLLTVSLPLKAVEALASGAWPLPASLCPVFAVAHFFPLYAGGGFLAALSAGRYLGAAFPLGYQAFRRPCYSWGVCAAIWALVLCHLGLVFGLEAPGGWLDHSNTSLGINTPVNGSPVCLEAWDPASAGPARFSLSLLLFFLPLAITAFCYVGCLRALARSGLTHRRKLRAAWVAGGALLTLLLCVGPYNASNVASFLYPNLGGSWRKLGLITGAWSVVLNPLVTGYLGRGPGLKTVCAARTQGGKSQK
Chain of Free fatty acid receptor 1 (Rattus norvegicus) (Q8K3T4 whole entry): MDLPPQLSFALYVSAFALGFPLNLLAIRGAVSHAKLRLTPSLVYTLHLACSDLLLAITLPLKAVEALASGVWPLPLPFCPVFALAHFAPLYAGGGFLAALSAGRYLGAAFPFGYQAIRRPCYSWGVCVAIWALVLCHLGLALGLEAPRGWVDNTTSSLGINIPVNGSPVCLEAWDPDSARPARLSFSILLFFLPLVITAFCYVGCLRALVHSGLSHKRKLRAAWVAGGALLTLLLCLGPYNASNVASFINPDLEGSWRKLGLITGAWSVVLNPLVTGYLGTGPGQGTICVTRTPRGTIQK
Chain of Free fatty acid receptor 1 (Rattus norvegicus, UniProt Q8K3T4) (Q8K3T4 whole entry): as above

Compound	%max [1] [%]	Activity [2]	Activity [4]	Activity [5]	Ki [6] [nM]	Activity [7]	EC50 [8] [nM]	Activity [9]	Activity [10]	Activity [11]	fraction unbound [12]	Activity [13] [%]	%max [14] [%]	EC50 [15] [nM]	EC50 [16] [nM]	Activity [3]	further results
CC#C[C@@H](CC(=O)O)c1ccc(OCc2ccc3nc(-c4ccc(OCCOC)cc4)nn3c2)cc1	133	inactive	inactive	inactive	102	inactive	16	inactive	Active	inactive	< 0.01	74	121	562	681	inactive	
CC#C[C@@H](CC(=O)O)c1ccc(OCc2ccc(CN3CCC4(C=Cc5ccccc54)CC3)cc2)cc1 [LY2881835]																	Activity [17]: Active; metabolised at 0.5 h [18]: 65%; pKa [19]: 4.1 to 8.1; solubility [20]: 61 to 80 µM (≈ 30 to 39.3 µg/mL); Drug metabolism [21]: Metabolite_Detected; metabolised at 0.5 h [22]: 64%; Drug metabolism [23]: Metabolite_Detected; Drug metabolism [24]: Metabolite_Detected; Drug metabolism [25]: Metabolite_Detected; Vd [26]: 111 L; clearance [27]: 183 mL/min; ED90 [28]: 1 mg/kg; Drug metabolism [29]: Metabolite_Detected; Drug metabolism [30]: Metabolite_Detected; Drug metabolism [31]: Metabolite_Detected; K [32]: 0.033 h⁻¹; Drug metabolism [33]: Metabolite_Detected; %max [13]: 62%; Drug metabolism [34]: Metabolite_Detected
CC#C[C@@H](CC(=O)O)c1ccc(OCc2ccc3nc(-c4c(C)cc(OCCCS(C)(=O)=O)cc4C)nn3c2)cc1	140	inactive	inactive	inactive	63	inactive	117	inactive	Active	inactive	< 0.01	71	114	95	1490	inactive	
CC#C[C@@H](CC(=O)O)c1ccc(OCc2ccc3nc(-c4ccc(C(C)C)cc4)nn3c2)cc1	123	inactive	inactive	inactive	32	inactive	2	inactive	Active	inactive	< 0.01	65	154	30	67	inactive	
CC#C[C@@H](CC(=O)O)c1ccc(OCc2ccc3nc(-c4ccc(C#N)cc4)nn3c2)cc1	125	inactive	inactive	inactive	35	inactive	9	inactive	Active	inactive	< 0.01	65	124	216	443	inactive	

Second part, led by results:

%max [1] [%]	Activity [2]	Activity [4]	Activity [5]	Ki [6] [nM]	Activity [7]	EC50 [8] [nM]	Activity [9]	Activity [10]	Activity [11]	fraction unbound [12]	Activity [13] [%]	%max [14] [%]	EC50 [15] [nM]	EC50 [16] [nM]	Compound	Activity [3]	further results
142	inactive	inactive	inactive	60	inactive	1	inactive	Active	inactive	< 0.01	64	127	98	166	CC#C[C@@H](CC(=O)O)c1ccc(OCc2ccc3nc(-c4ccc(OC(F)F)cc4)nn3c2)cc1	inactive	
121	inactive	inactive	inactive	37	inactive	72	inactive	Active	inactive	< 0.01	89	132	68	301	CC#C[C@@H](CC(=O)O)c1ccc(OCc2ccc3nc(-c4ccc(OCCC(C)(C)O)cc4)nn3c2)cc1	inactive	
